Bioassay records from PubChem.
Rad51 HR inh: human RAD51 strand exchange inhibitors, primary screen, biochemical, fluorescence. 200,000 tested, 0.085% active. AID 1385, 2008. hRad51 DNA strand exchange, fluorescence dequenching. inhibition, % at 10 µM. DNA repair protein RAD51 homolog 1 (Homo sapiens), Q06609;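 active = inhibition above 40% at the single screening dose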
Target sequence (Q06609 whole entry, looked up): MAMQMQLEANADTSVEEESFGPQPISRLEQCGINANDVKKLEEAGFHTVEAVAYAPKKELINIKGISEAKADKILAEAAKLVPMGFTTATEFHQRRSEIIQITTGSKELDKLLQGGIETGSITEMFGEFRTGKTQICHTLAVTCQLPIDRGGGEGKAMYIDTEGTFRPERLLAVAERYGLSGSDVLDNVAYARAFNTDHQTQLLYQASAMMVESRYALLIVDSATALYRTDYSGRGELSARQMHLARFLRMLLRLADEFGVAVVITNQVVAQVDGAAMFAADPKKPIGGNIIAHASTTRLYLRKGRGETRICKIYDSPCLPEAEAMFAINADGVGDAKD
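material = hRad51 filaments on single-stranded DNA | timing = filaments 15 min 37 °C, then compound 30 min | signal = FRET fluorescence dequenching, excitation 485 nm, emission 520 nm | benchmarks = control wells and blank wells on each plate | evaluation = percent inhibition relative to plate controls and blanks | compound = 10 µM final, single point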
Cl transport mod: KCC2 cotransporter modulators, thallium flux, primary screen, cell-based, HEK293 KCC2, FluoZin-2 fluorescence, MLSMR. 190,000 tested, 2.2% active. KCC2 cells, thallium flux FluoZin-2 fluorescence. AID 1456, 2008. B-score of Tl+ flux slope (higher = more flux/activation; lower = inhibition) at 10 µM. Solute carrier family 12 member 5 (Homo sapiens), Q9H2X9;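 active = thallium flux slope and its plate-corrected score both differing from the plate sample mean at a set confidence after two filtering rounds, in either direction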;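 also: slope of fluorescence scaled to starting intensity during 10 to 20 s after thallium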
WT yeast gro inh: growth inhibition of WT strain, primary screen, mitochondrial fusion inhibitor project, WT and mutant strains, chemical genetic; mitochondrial fusion phenotypic screen; inhibition, % at 10 µM; 190,000 tested, 2.1% active; in the data active = inhibition above about 58%; tested in S. cerevisiae
Autophagy mod: autophagy modulators in MEF cells, primary screen, imaging, high-content, MEF GFP-LC3; AID 463193, 2010; calls only at 10 µM (by protocol); 190,000 tested, 0.98% active; MEF GFP-LC3 puncta imaging; test concentration mostly 10 µM;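 active = percentage of spot-positive cells more than 3 SD above its plate mean, without a fluorescence outlier flag or 80% toxicity; inconclusive = no clear call, values can overlap the other calls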
Ins promoter up: insulin promoter activators in MIN6 cells, imaging, high-content screening, mouse beta cells | MIN6 insulin promoter-GFP reporter; hits give high values | AID 1625, 2009 | 190,000 tested, 0.3% active | z-score at 5 µM;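 active = z-score above 3 at 5 µM with at least 500 cells counted in the well; inconclusive = wells under 500 cells, flagged as cytotoxic or low count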
SKKanGAS inh: S. pyogenes SKKanGAS growth inhibitors in kanamycin, primary screen, streptokinase expression inhibitor project, SKKanGAS strain, BacTiter-Glo luminescence. 6 h. inhibition, % at 7.5 µM. 300,000 tested, 1.3% active;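 active = mean replicate score, as percent of positive control median, at least 50; inconclusive = mean below 50 but one replicate at or above 50; inactive = mean and every replicate below 50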;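 also: strain carries kanamycin resistance gene driven by streptokinase promoter and grows in 40 µg/ml kanamycin; loss of luminescence reflects streptokinase promoter inhibition or plain growth inhibition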
Numbers stand for hits; i = inactive; ? = inconclusive; nt = no result shown; + = active, no number. An excerpt weighted towards active compounds, which were near 4.2% of everything screened.

SMILES	Rad51 HR inh	Cl transport mod	WT yeast gro inh	Autophagy mod	Ins promoter up	SKKanGAS inh
CCCCCCCCCc1nc2sc3c(c2c(=O)n1NC(=O)c1ccccc1[N+](=O)[O-])CC(C)(C)OC3	i	i	71	i	i	65
OCCN(CCO)CC(O)COc1ccc(Br)cc1 (centres undefined)	i	i	nt	nt	i	i
CSCCC(=O)Nc1nc(-c2ccccn2)cs1	i	i	i	i	i	nt
Cc1cccc(CC(Cc2nc3ccccc3[nH]2)c2nc3ccccc3[nH]2)c1 (centres undefined)	i	nt	i	i	i	61
N=c1n(Cc2ccc(Cl)cc2)c2ccccc2n1CC(O)COc1ccccc1 (centres undefined)	i	i	i	i	i	i
CN(Cc1cccs1)c1nc(-c2cccnc2)nc2ccccc12	i	i	64	i	i	i
Cc1cccc(OCCCC(=O)Nc2nc3ccccc3[nH]2)c1	i	i	i	+	i	i
CCc1ccccc1NC(=S)NN	i	i	i	i	i	i
Cc1cc(C)c(C(=O)CC(=O)c2ccccc2Cl)c(O)c1	nt	nt	nt	nt	nt	83.4
Cc1nc(N(C)Cc2ccccc2)c2nnn(Cc3ccccc3)c2n1	i	nt	79.9	i	nt	i
CCOC(=O)c1ccc(Oc2cn[nH]c2-c2ccc(O)cc2O)cc1	nt	i	nt	nt	i	i
Cc1c(Cl)cccc1NC(=O)c1nc(C)n(-c2cc(OC(C)C)c(Cl)cc2Cl)n1	i	i	75	i	i	i
CCc1ccc(OCC(=O)Nc2ccc(S(=O)(=O)Nc3ccccn3)cc2)cc1	nt	nt	nt	nt	nt	i
Cn1cccc1C(=O)Nc1nc(-c2ccccn2)cs1	i	i	i	i	i	81
Cc1ccc(/C=N/n2c(-c3ccncc3)n[nH]c2=S)s1	i	i	nt	nt	i	i
CC1(C)CC(=O)C2=C(C1)Oc1ncn(Cc3ccco3)c(=N)c1C2c1ccccc1 (centres undefined)	i	i	i	i	i	i
O=C(Nc1scc(-c2ccc(Br)cc2)c1C(=O)O)c1ccccc1F	nt	nt	nt	nt	nt	78
COc1cc(C(=O)NNC(=S)NC(=O)c2ccc3c(c2)OCO3)cc(OC)c1OC	i	i	nt	nt	i	76.7
Cc1cc(NS(=O)(=O)c2ccc(NC(=O)c3ccco3)cc2)no1	i	nt	i	+	i	i
Cc1nc(N2CCN(Cc3ccc4c(c3)OCO4)CC2)c2cc(-c3ccccc3)sc2n1	i	i	70.0	i	i	?
CCC(=O)N(CCC(c1ccccc1)c1ccco1)Cc1cccs1 (centres undefined)	i	i	i	i	i	i
Cc1ccc(C(=O)Nc2ccccc2N2CCCC2)cc1	nt	nt	nt	nt	nt	i
Cc1ccc(C2NC(=O)c3ccccc3O2)cc1 (centres undefined)	nt	nt	nt	nt	nt	i
CCCc1[nH]c(=O)c(C#N)c2c1CCCC2	i	i	i	i	nt	i
Cc1ccc(-c2nc(CN(Cc3cnn(C)c3)C(C)C)c(C)o2)o1	i	i	i	i	i	i
SMILES	Rad51 HR inh	Cl transport mod	WT yeast gro inh	Autophagy mod	Ins promoter up	SKKanGAS inh
CCOc1ccc(S(=O)(=O)N2CCC(C(=O)NCc3ccncc3)CC2)cc1Cl	nt	nt	nt	nt	nt	i
Cc1cccc2cc(C#N)c(SCCN3CCCCC3)nc12	i	3.6	nt	+	nt	i
CCCCN(CC)CCCNC(=S)Nc1ccc2nc(N3CCN(CC)CC3)cc(C)c2c1	i	i	i	+	i	i
CN(C)CCOCCOc1ccccc1-c1ccccc1	i	i	i	i	5	i
N#Cc1ccc(S(=O)(=O)NC2CC2)cc1	nt	nt	nt	nt	nt	i
Cc1ccc(C(=O)OCC(=O)NCc2cccs2)c(C)c1	i	i	i	+	i	i
O=C(N/N=C\c1cccnc1)c1ccccc1O	nt	nt	nt	nt	nt	i
N#Cc1c(Cl)nsc1NN	i	i	i	i	i	i
CCOc1ccc(C(=O)NCC2CCCN2S(=O)(=O)c2cccs2)cc1 (centres undefined)	nt	nt	nt	nt	nt	52.5
Cn1c(SCC(=O)Nc2ccccc2F)nc2c(c1=O)SCC2	nt	nt	nt	nt	nt	i
Oc1ccccc1Cn1c(-c2ccccc2O)nc2ccccc21	i	i	i	i	i	i
COc1cccc(/C=N/NC(=O)CNC(=O)c2ccc(S(=O)(=O)N3CCCC3)cc2)c1OC	i	i	i	i	i	i
CNC(=O)c1nc(C)n(-c2ccc(Cl)cc2Cl)n1	i	i	i	i	i	i
Cc1cccc2cc(CN(Cc3ccco3)S(=O)(=O)c3ccc4c(c3)OCCO4)c(=O)[nH]c12	i	nt	i	+	i	i
COc1cccc(/C=N/NC(=O)NC23CC4CC(CC(C4)C2)C3)c1O	nt	nt	nt	nt	nt	97.2
CCN(CC)c1ccc(NC(=O)CCCOc2cccc(C)c2)cc1	41.5	i	i	i	i	i
S=c1[nH]c2ccccc2n1CCOc1ccccc1	nt	nt	nt	nt	nt	i
CCc1ccccc1NC(=O)CSc1nnc(Cn2nnc3ccccc32)n1C	i	i	i	i	nt	i
CC(C)(C)c1ccc2c(c1)OC(C(=O)N/N=C/c1ccc([N+](=O)[O-])o1)CO2 (centres undefined)	i	nt	nt	nt	i	66
CCOc1ccc2nc(NC(=O)c3ccco3)sc2c1	nt	nt	nt	nt	nt	i
O=c1[nH]c(=S)[nH]c2sc3c(c12)CCCCCC3	nt	nt	nt	nt	nt	i
Cc1cccc(N(C)S(=O)(=O)c2cccc3nsnc23)c1	i	i	i	i	i	i
CCn1c(=S)[nH]c2cc(C(=O)OC)ccc2c1=O	i	9.25	i	i	i	i
O=C(NCCn1cccn1)C1CCC(=O)N(CCc2ccc(Cl)cc2)C1 (centres undefined)	nt	nt	nt	nt	nt	i
O=[N+]([O-])c1cc(S(=O)(=O)Nc2ccccc2)ccc1N1CCN(c2ccccc2)CC1	i	i	i	i	i	50
SMILES	Rad51 HR inh	Cl transport mod	WT yeast gro inh	Autophagy mod	Ins promoter up	SKKanGAS inh
O=C(c1ccc2c(=O)n(C3CCCC3)c(=S)[nH]c2c1)N1CCc2ccccc21	i	17	i	i	i	i
OCCN(CCO)CC(O)COc1ccc(C23CC4CC(CC(C4)C2)C3)cc1 (centres undefined)	i	i	95.5	i	i	i
Cc1cc(C)n(CCC(=O)N2CCCC(Nc3ccc(F)cc3)C2)n1 (centres undefined)	nt	nt	nt	nt	nt	i
O=C(NC1CCCCCC1)C1CCN(S(=O)(=O)N2CCC3(CC2)OCCO3)CC1	i	nt	i	+	i	i
Cc1ccc(-c2nc(CSc3nc4ccccc4c(=O)n3C)cs2)cc1	i	i	i	i	i	i
CN1CCN(Cc2nc3ccccc3c(=O)n2Cc2nc(-c3cccc([N+](=O)[O-])c3)cs2)CC1	i	i	i	i	i	nt
CC(C)(C)C(=O)Nc1nc(=S)ss1	i	nt	i	i	i	i
CCc1ccc(C(=O)N/N=C/c2cccc3ccccc23)nc1	nt	i	i	i	i	i
CCCOC(=O)c1ccc(Oc2cn[nH]c2-c2ccc(OCC(=O)NN)cc2O)cc1	i	i	nt	nt	i	83
Cc1nc2ccc(NC(=O)c3nn(CC(C)C)c(=O)c4ccccc34)cc2s1	nt	i	64	i	i	i
